Measured values as given in ChEMBL document CHEMBL1137705, “Study of 5-nitroindazoles' anti-Trypanosoma cruzi mode of action: electrochemical behaviour and ESR spectroscopic studies” (Eur J Med Chem, 2009).
Activity calls are given as the source filed them. The calls are words filed in the database; no cut-off is given here.

What was measured:
Trypanosoma cruzi [1] = test: Growth inhibition of Trypanosoma cruzi CL-Brener clone epimastigotes […] at 25 uM measured on […] by Brener method; assay type: functional; conditions: 120 h, read-out: GI
Summary of the method: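 Axenic epimastigote culture (CL Brener) ran at 28 °C in BHI-tryptose with 5% FBS. Start density was 1 × 10⁶ cells/mL, with drug added from a DMSO stock (final ≤0.4%). %GI = {1 − [(Ap − A0p)/(Ac − A0c)]} × 100, using A600 at day 5 and day 0, drug versus drug-free control. Means of three experiments.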

Trypanosoma cruzi [2] = test: Antitrypanosomal activity against Trypanosoma cruzi SN3 trypomastigotes infected in african green monkey Vero cells assessed as parasite viability at 6.6 uM after 24 hrs by MTT assay; assay type: functional
Trypanosoma cruzi [3] = test: Antitrypanosomal activity against Trypanosoma cruzi SN3 trypomastigotes infected in african green monkey Vero cells assessed as parasite viability at 16.4 uM after 24 hrs by MTT assay; assay type: functional
Trypanosoma cruzi [4] = test: Antitrypanosomal activity against Trypanosoma cruzi CL-Brener clone epimastigotes […] measured on […] by Brener method; assay type: functional, organism-based; conditions: 120 h
Summary of the method: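 CL Brener epimastigotes were grown axenically at 28 °C in BHI-tryptose with 5% FBS. Day-0 inoculum was 1 × 10⁶ cells/mL from a 10-day stationary culture. Drug came from a DMSO stock, with final DMSO ≤0.4%; control had 0.4% DMSO and no drug. A600 was read daily. IC50 was the concentration reducing the day-5 absorbance ratio versus control to 50%.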

Trypanosoma cruzi [5] = test: Antitrypanosomal activity against Trypanosoma cruzi SN3 trypomastigotes infected in african green monkey Vero cells assessed as parasite viability at 11 uM after 24 hrs by MTT assay; assay type: functional
Summary of the method: (§1)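 Vero cells were infected with SN-3 metacyclic trypomastigotes, then reinfected at 1 × 10⁶ parasites per 25 cm². Harvested trypomastigotes (1 × 10⁷) were incubated in FBS-RPMI at 37 °C for 24 h with or without compound. MTT was added to an aliquot at 0.5 mg/mL final, 28 °C for 4 h. SDS–HCl solubilisation ran overnight. Read-out was A570, reference 690 nm; untreated parasites = 100% viability.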

Trypanosoma cruzi [6] = test: Antitrypanosomal activity against Trypanosoma cruzi SN3 trypomastigotes infected in african green monkey Vero cells assessed as parasite viability at 12.5 uM after 24 hrs by MTT assay; assay type: functional
Trypanosoma cruzi [7] = test: Induction of nitro-anion radical production in epimastigotes form of Trypanosoma cruzi Tulahuen microsomes at 2 mM after 25 mins by ESR spectroscopy; assay type: functional; conditions: Microsome
Trypanosoma cruzi [8] = test: Induction of nitro-anion radical production in epimastigotes form of Trypanosoma cruzi Tulahuen microsomes at 1 mM after 25 mins by ESR spectroscopy; assay type: functional; conditions: Microsome
Trypanosoma cruzi [9] = test: Antitrypanosomal activity against Trypanosoma cruzi SN3 trypomastigotes infected in african green monkey Vero cells assessed as parasite viability at 22 uM after 24 hrs by MTT assay; assay type: functional; summary of the method: as §1

Row | Compound | inhibition of growth at 25 µM (Trypanosoma cruzi [1]) [%] | other results
1 | O=c1c2cc([N+](=O)[O-])ccc2n2n1CCCCC2 | 4 | –
2 | O=[N+]([O-])c1ccc2c(c1)c(OCc1ccccc1)nn2CCCCCN1CCCCC1 | 100 | Activity (Trypanosoma cruzi [2]): 0.29%
3 | O=c1c2cc([N+](=O)[O-])ccc2n2n1CCOCC2 | 6 | –
4 | O=[N+]([O-])c1ccc2c(c1)c(OCc1ccccc1)nn2CCOCCN1CCCCC1 | 24 | –
5 | CN(C)CCCCCn1nc(OCc2ccccc2)c2ccccc21 | 18 | –
6 | CN(C)CCOCCn1nc(OCc2ccccc2)c2cc([N+](=O)[O-])ccc21 | 80 | Activity (Trypanosoma cruzi [3]): 0.56%
7 | C[N+](C)([O-])CCOCCn1nc(OCc2ccccc2)c2cc([N+](=O)[O-])ccc21 | 6 | –
8 | CCCCNCCCCCn1nc(OCc2ccccc2)c2cc([N+](=O)[O-])ccc21 | 94 | IC50 (Trypanosoma cruzi [4]): 11 µM; Activity (Trypanosoma cruzi [5]): -0.37%
9 | CC1CS(=O)(=O)CCN1/N=C/c1ccc([N+](=O)[O-])o1 (configuration not stated) [NIFURTIMOX] | 100 | IC50 (Trypanosoma cruzi [4]): 3.4 µM
10 | O=[N+]([O-])c1ccc2c(c1)c(OCc1ccccc1)nn2CCOCCN1CCSCC1 | 20 | –
11 | CN(C)CCCCCn1nc(OCc2ccccc2)c2cc([N+](=O)[O-])ccc21 | 100 | Activity (Trypanosoma cruzi [6]): 0.49%
12 | COc1nn(CCOCCN2CCCCC2)c2ccc([N+](=O)[O-])cc12 | 25 | –
13 | CN(C)CCOCCn1nc(O)c2cc([N+](=O)[O-])ccc21 | 3 | –
14 | O=[N+]([O-])c1ccc2c(c1)c(O)nn2CCOCCN1CCSCC1 | 0 | –
15 | O=[N+]([O-])c1ccc2c(c1)c(OCc1ccccc1)nn2CCOCC[N+]1([O-])CCCCC1 | 0 | –
16 | CCCCNCCCCCn1nc(OC)c2cc([N+](=O)[O-])ccc21 | 58 | IC50 (Trypanosoma cruzi [4]): 22 µM; Activity (Trypanosoma cruzi [7]): Active; Activity (Trypanosoma cruzi [8]): Active; Activity (Trypanosoma cruzi [9]): 40.04%
17 | O=[N+]([O-])c1ccc2c(c1)c(O)nn2CCOCCN1CCCCC1 | 9 | –
